Test results: ChEMBL document CHEMBL2331264, “A nitrophenyl-based prodrug type for colorectal targeting of prednisolone, budesonide and celecoxib” (Bioorg Med Chem Lett, 2013); call rule not given here

test system: Clostridium perfringens; test: Prodrug activation in Clostridium perfringens assessed as prednisolone release under anaerobic conditions at 50 uM up to 24 hrs by HPLC analysis; type: organism-based; details: not given
Method in brief: (§1)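 C. perfringens grown overnight on brain heart infusion (BHI) agar, then colonies were suspended in BHI broth to OD600 0.9–1.1. Compound incubated in the suspension under anaerobic conditions, pH 7.4, 37 °C, with a no-bacteria BHI control. Aliquots taken at 0, 2, 4, 6 and 24 h and centrifuged at 10,000 rpm for 10 min. Supernatants were stored at −20 °C, then HPLC for prodrug and released parent drug (n = 3).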

Row | Structure (SMILES) | Drug metabolism
1 | CCCC1O[C@@H]2C[C@H]3[C@@H]4CCC5=CC(=O)C=C[C@]5(C)[C@H]4[C@@H](O)C[C@]3(C)[C@]2(C(=O)COC(=O)Cc2ccccc2[N+](=O)[O-])O1 (stereo not given in full) | Active
2 | C[C@]12C=CC(=O)C=C1CC[C@@H]1[C@@H]2[C@@H](O)C[C@@]2(C)[C@H]1CC[C@]2(O)C(=O)COC(=O)Cc1ccccc1[N+](=O)[O-] | Active
3 | C[C@]12C=CC(=O)C=C1CC[C@@H]1[C@@H]2[C@@H](O)C[C@@]2(C)[C@H]1CC[C@]2(O)C(=O)COC(=O)CCc1ccccc1 | Not Active
4 | C[C@]12C=CC(=O)C=C1CC[C@@H]1[C@@H]2[C@@H](O)C[C@@]2(C)[C@H]1CC[C@]2(O)C(=O)COC(=O)CCc1ccccc1[N+](=O)[O-] | Active
5 | CCCC1O[C@@H]2C[C@H]3[C@@H]4CCC5=CC(=O)C=C[C@]5(C)[C@H]4[C@@H](O)C[C@]3(C)[C@]2(C(=O)COC(=O)CCc2ccccc2[N+](=O)[O-])O1 (stereo not given in full) | Not Active

test system: not listed separately; test: Metabolic stability in brain heart infusion medium up to 24 hrs by HPLC analysis; type: ADME, tissue-based; details: not given
Method in brief: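 Prodrug was incubated in BHI medium without bacteria under anaerobic conditions at pH 7.4 and 37 °C. Aliquots were taken at 0, 2, 4, 6 and 24 h and centrifuged at 10,000 rpm for 10 min. Supernatants were stored at −20 °C, then analysed by an HPLC method that resolves BHI components from prodrug and activation byproducts; n = 3.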

Row | Structure (SMILES) | Stability
6 | Cc1ccc(-c2cc(C(F)(F)F)nn2-c2ccc(S(=O)(=O)NC(=O)Cc3ccccc3[N+](=O)[O-])cc2)cc1 | Stable
7 | CCCC1O[C@@H]2C[C@H]3[C@@H]4CCC5=CC(=O)C=C[C@]5(C)[C@H]4[C@@H](O)C[C@]3(C)[C@]2(C(=O)COC(=O)Cc2ccccc2[N+](=O)[O-])O1 (stereo not given in full) | Stable
8 | Cc1ccc(-c2cc(C(F)(F)F)nn2-c2ccc(S(=O)(=O)NC(=O)CCc3ccccc3)cc2)cc1 | Stable
9 | C[C@]12C=CC(=O)C=C1CC[C@@H]1[C@@H]2[C@@H](O)C[C@@]2(C)[C@H]1CC[C@]2(O)C(=O)COC(=O)Cc1ccccc1[N+](=O)[O-] | Stable
10 | Cc1ccc(-c2cc(C(F)(F)F)nn2-c2ccc(S(=O)(=O)NC(=O)CCc3ccccc3[N+](=O)[O-])cc2)cc1 | Stable
11 | C[C@]12C=CC(=O)C=C1CC[C@@H]1[C@@H]2[C@@H](O)C[C@@]2(C)[C@H]1CC[C@]2(O)C(=O)COC(=O)CCc1ccccc1 | Stable
12 | C[C@]12C=CC(=O)C=C1CC[C@@H]1[C@@H]2[C@@H](O)C[C@@]2(C)[C@H]1CC[C@]2(O)C(=O)COC(=O)CCc1ccccc1[N+](=O)[O-] | Stable
13 | CCCC1O[C@@H]2C[C@H]3[C@@H]4CCC5=CC(=O)C=C[C@]5(C)[C@H]4[C@@H](O)C[C@]3(C)[C@]2(C(=O)COC(=O)CCc2ccccc2[N+](=O)[O-])O1 (stereo not given in full) | Stable

test system: not listed separately; test: Stability of the compound in simulated human duodenal fluid up to 1500 mins by HPLC analysis; type: ADME; details: 25 h

Row | Structure (SMILES) | Stability
14 | Cc1ccc(-c2cc(C(F)(F)F)nn2-c2ccc(S(=O)(=O)NC(=O)Cc3ccccc3[N+](=O)[O-])cc2)cc1 | Stable
15 | CCCC1O[C@@H]2C[C@H]3[C@@H]4CCC5=CC(=O)C=C[C@]5(C)[C@H]4[C@@H](O)C[C@]3(C)[C@]2(C(=O)COC(=O)Cc2ccccc2[N+](=O)[O-])O1 (stereo not given in full) | Stable
16 | C[C@]12C=CC(=O)C=C1CC[C@@H]1[C@@H]2[C@@H](O)C[C@@]2(C)[C@H]1CC[C@]2(O)C(=O)COC(=O)Cc1ccccc1[N+](=O)[O-] | Stable
17 | Cc1ccc(-c2cc(C(F)(F)F)nn2-c2ccc(S(=O)(=O)NC(=O)CCc3ccccc3[N+](=O)[O-])cc2)cc1 | Stable
18 | C[C@]12C=CC(=O)C=C1CC[C@@H]1[C@@H]2[C@@H](O)C[C@@]2(C)[C@H]1CC[C@]2(O)C(=O)COC(=O)CCc1ccccc1[N+](=O)[O-] | Stable
19 | CCCC1O[C@@H]2C[C@H]3[C@@H]4CCC5=CC(=O)C=C[C@]5(C)[C@H]4[C@@H](O)C[C@]3(C)[C@]2(C(=O)COC(=O)CCc2ccccc2[N+](=O)[O-])O1 (stereo not given in full) | Stable

test system: Clostridium perfringens; test: Prodrug activation in Clostridium perfringens assessed as celecoxib release under anaerobic conditions at 50 uM up to 24 hrs by HPLC analysis; type: organism-based; details: not given; method in brief: as §1

Row | Structure (SMILES) | Drug metabolism
20 | Cc1ccc(-c2cc(C(F)(F)F)nn2-c2ccc(S(=O)(=O)NC(=O)CCc3ccccc3)cc2)cc1 | Not Active

test system: not listed separately; test: Stability of the compound in simulated human gastric juices up to 1500 mins by HPLC analysis; type: ADME, Gastric juice; details: 25 h

Row | Structure (SMILES) | Stability
21 | Cc1ccc(-c2cc(C(F)(F)F)nn2-c2ccc(S(=O)(=O)NC(=O)Cc3ccccc3[N+](=O)[O-])cc2)cc1 | Stable
22 | CCCC1O[C@@H]2C[C@H]3[C@@H]4CCC5=CC(=O)C=C[C@]5(C)[C@H]4[C@@H](O)C[C@]3(C)[C@]2(C(=O)COC(=O)Cc2ccccc2[N+](=O)[O-])O1 (stereo not given in full) | Stable
23 | C[C@]12C=CC(=O)C=C1CC[C@@H]1[C@@H]2[C@@H](O)C[C@@]2(C)[C@H]1CC[C@]2(O)C(=O)COC(=O)Cc1ccccc1[N+](=O)[O-] | Stable
24 | Cc1ccc(-c2cc(C(F)(F)F)nn2-c2ccc(S(=O)(=O)NC(=O)CCc3ccccc3[N+](=O)[O-])cc2)cc1 | Stable
25 | C[C@]12C=CC(=O)C=C1CC[C@@H]1[C@@H]2[C@@H](O)C[C@@]2(C)[C@H]1CC[C@]2(O)C(=O)COC(=O)CCc1ccccc1[N+](=O)[O-] | Stable
26 | CCCC1O[C@@H]2C[C@H]3[C@@H]4CCC5=CC(=O)C=C[C@]5(C)[C@H]4[C@@H](O)C[C@]3(C)[C@]2(C(=O)COC(=O)CCc2ccccc2[N+](=O)[O-])O1 (stereo not given in full) | Stable

test system: Caco-2; test: Apparent permeability from apical to basolateral side of human Caco2 cells; type: ADME, cell-based; details: not given
Method in brief: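 Transport measured across the epithelial monolayer. Samples were drawn from the acceptor reservoir at 0, 30, 60 and 120 min, and fresh buffer was added each time to keep the volume constant. The donor solution was sampled at 120 min. Caffeine was run in two wells in the apical-to-basolateral direction as a routine control.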

Row | Structure (SMILES) | Papp
27 | Cc1ccc(-c2cc(C(F)(F)F)nn2-c2ccc(S(=O)(=O)NC(=O)Cc3ccccc3[N+](=O)[O-])cc2)cc1 | permeable
28 | CCCC1O[C@@H]2C[C@H]3[C@@H]4CCC5=CC(=O)C=C[C@]5(C)[C@H]4[C@@H](O)C[C@]3(C)[C@]2(C(=O)COC(=O)Cc2ccccc2[N+](=O)[O-])O1 (stereo not given in full) | permeable
29 | Cc1ccc(-c2cc(C(F)(F)F)nn2-c2ccc(S(=O)(=O)NC(=O)CCc3ccccc3[N+](=O)[O-])cc2)cc1 | permeable
30 | CCCC1O[C@@H]2C[C@H]3[C@@H]4CCC5=CC(=O)C=C[C@]5(C)[C@H]4[C@@H](O)C[C@]3(C)[C@]2(C(=O)COC(=O)CCc2ccccc2[N+](=O)[O-])O1 (stereo not given in full) | impermeable
